Where only a bound is given, the exact number is not on record here.

For orientation: IC50 means the concentration that gives 50% inhibition. Higher therefore signals weaker potency. In general, Emax refers to the greatest response seen or fitted, relative to the assay's reference. As usually defined, the CC50 is the concentration that lowers cell viability or growth by half.

The nature of data set [1]: Selectivity index, ratio of CC50 for cytotoxicity against human U2OS cells to IC50 for Trypanosoma cruzi Y Tc2 amastigotes infected in human U2OS cells. It counts as toxicity, cell-based. The settings on record: read-out: Ratio CC50/IC50. The method in brief:
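Ratio of U2OS CC50 to Y-strain amastigote IC50, both from the same 72 h Draq5-stained HCS assay in infected U2OS cells (2-fold series up to 200 μM, 1% DMSO).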

In data set [2] the test system is Trypanosoma cruzi. The experiment in a line: Antitrypanosomal activity Trypanosoma cruzi Bug 2149 cl10 Tc5 epimastigotes measured after 72 hrs. The note with it: for IC50: Trypanosoma cruzi, Bug 2149 cl10, CL1-0, 72 h. It counts as functional, organism-based. The method in brief:
(§1)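 Exponentially growing epimastigotes (1.0*10^7 parasites/mL) cultured in LIT-FCS medium with compound from 0.4 to 300.0 µM, added from DMSO stock (DMSO ≤1.0%), 72 h at 28 °C. PGI computed against untreated culture after subtracting compound/medium blanks. IC50 from sigmoid dose-response fit using at least six concentrations. Triplicates, at least two independent experiments.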

Data set [3] deals with Trypanosoma cruzi. Nature of the data set: Antitrypanosomal activity against Trypanosoma cruzi Silvio X10 cl1 Tc1 epimastigotes measured after 72 hrs. It counts as functional, organism-based. The note with it: for IC50: Trypanosoma cruzi, Silvio X10 cl1, 72 h. In outline: as §1
The subject of data set [4] is Trypanosoma cruzi. Nature of the data set: Antitrypanosomal activity against Trypanosoma cruzi Y Tc2 amastigotes infected in human U2OS cells up to 200 uM after 72 hrs by Draq5 staining based HCS analysis relative to control. It counts as functional. The method in brief: (§2)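 U2OS cells (700/well, high-glucose DME, 10% FBS) seeded and incubated 24 h. Then infected with 2,800 Y-strain trypomastigotes harvested from LLC-MK2 cells. On day 3, 14-point 2-fold dilutions added, top 200 μM, 1% DMSO, 72 h. Fixed in 4% PFA, Draq5 stained, imaged at 20x. Infection ratio normalized to DMSO-mock infected and uninfected controls. IC50 by sigmoidal variable-slope fit. Doublets, duplicate experiments.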

The nature of data set [5]: Cytotoxicity against human U2OS cells assessed as reduction in cell viability. It counts as cell-based.
Data set [6] deals with Trypanosoma cruzi. Nature of the data set: Antitrypanosomal activity Trypanosoma cruzi Y Tc2 epimastigotes measured after 72 hrs. It counts as functional, organism-based. The settings on record: for IC50: Trypanosoma cruzi, Y, 72 h. The method in brief:
(§3)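 Exponentially growing epimastigotes (1.0*10^7 parasites/mL) cultured in LIT-FCS medium with compound from 0.4 to 300.0 µM, added from DMSO stock (DMSO ≤1.0%), 72 h at 28 °C. Viable parasites read by absorbance at 562 nm. PGI computed against untreated culture after subtracting compound/medium blanks. IC50 from sigmoid dose-response fit using at least six concentrations. Triplicates, at least two independent experiments.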

The test system of data set [7] is Trypanosoma cruzi. The experiment in a line: Antitrypanosomal activity against Trypanosoma cruzi Y Tc2 amastigotes infected in human U2OS cells after 72 hrs by Draq5 staining based HCS analysis. It is filed as functional, organism-based. The method in brief:
as §2

The subject of data set [8] is Trypanosoma cruzi. Nature of the data set: Antitrypanosomal activity against Trypanosoma cruzi Colombiana Tc1 epimastigotes measured after 72 hrs. It counts as functional, organism-based. The note with it: for IC50: Trypanosoma cruzi, Colombiana, 72 h. The method in brief: as §3

Consider `O=C(N/N=C/c1ccc([N+](=O)[O-])o1)c1cccs1`, for which, in data set [1], the selectivity ratio worked out at 53.9. Further, the log1/IC50 in the data set on Trypanosoma cruzi [2] is recorded as 5.16; with Trypanosoma cruzi [3] it was 4.89; with Trypanosoma cruzi [6] it was 5.26; with Trypanosoma cruzi [8] it was 4.82. The IC50 in the data set on Trypanosoma cruzi [2] is 6.87 µM; in the data set on Trypanosoma cruzi [3] it was 12.8 µM; with Trypanosoma cruzi [6], 5.51 µM; with Trypanosoma cruzi [7], 1.06 µM; in the data set with Trypanosoma cruzi [8], 15.1 µM. Besides, the Emax in the data set on Trypanosoma cruzi [4] was determined as 94.5%. In addition, the CC50 in data set [5] amounted to 57.2 µM.

Take `COc1ccc(C(=O)N/N=C/c2ccc([N+](=O)[O-])o2)cc1`: in the data set with Trypanosoma cruzi [8], the log1/IC50 is recorded as 5.09 and the IC50 was determined as 8.08 µM.

In the case of `CCOc1ccc(C(=O)N/N=C/c2ccc([N+](=O)[O-])o2)cc1`, the log1/IC50 in the data set with Trypanosoma cruzi [2] is on record as 5.2; in the data set on Trypanosoma cruzi [3] it was 4.86; in the data set on Trypanosoma cruzi [6], 5.01; in the data set with Trypanosoma cruzi [8] it was 4.94. Moreover, the IC50 stood at 6.26 µM with Trypanosoma cruzi [2], 13.8 µM with Trypanosoma cruzi [3], 9.74 µM in the data set with Trypanosoma cruzi [6] and 11.6 µM in the data set on Trypanosoma cruzi [8].

As for `O=C(N/N=C/c1ccc([N+](=O)[O-])o1)c1ccco1`, the log1/IC50 is 5 in the data set with Trypanosoma cruzi [2], 4.75 in the data set with Trypanosoma cruzi [3], 4.6 in the data set on Trypanosoma cruzi [6] and 4.88 in the data set with Trypanosoma cruzi [8]. Also, the IC50 turned out to be 9.99 µM in the data set on Trypanosoma cruzi [2], 17.9 µM in the data set with Trypanosoma cruzi [3], 24.9 µM in the data set with Trypanosoma cruzi [6] and 13.1 µM in the data set on Trypanosoma cruzi [8].

On to `CCc1ccc(C(=O)N/N=C/c2ccc([N+](=O)[O-])o2)cc1`, for which the log1/IC50 with Trypanosoma cruzi [2] came to 5.02; in the data set on Trypanosoma cruzi [3], 4.91; in the data set on Trypanosoma cruzi [6], 5.04; in the data set with Trypanosoma cruzi [8], 5.18. Also, the IC50 is 9.53 µM in the data set with Trypanosoma cruzi [2], 12.3 µM in the data set with Trypanosoma cruzi [3], 9.11 µM in the data set with Trypanosoma cruzi [6] and 6.55 µM in the data set on Trypanosoma cruzi [8].

In the data set with Trypanosoma cruzi [8], `O=C(N/N=C/c1ccc([N+](=O)[O-])o1)C1CCCC1` had a log1/IC50 of 5.01 and an IC50 of 9.67 µM.

With `O=C(N/N=C/c1ccc([N+](=O)[O-])o1)c1cccc([N+](=O)[O-])c1`, the log1/IC50 with Trypanosoma cruzi [2] is recorded as 4.52; with Trypanosoma cruzi [3] it was 4.28; in the data set on Trypanosoma cruzi [6], 4.36; with Trypanosoma cruzi [8], 4.39. In addition, the IC50 in the data set with Trypanosoma cruzi [2] came to 30.4 µM; in the data set on Trypanosoma cruzi [3], 52.3 µM; in the data set on Trypanosoma cruzi [6], 44.1 µM; in the data set with Trypanosoma cruzi [8], 40.6 µM.

Consider `Cc1nnsc1C(=O)N/N=C/c1ccc([N+](=O)[O-])o1`, for which the log1/IC50 in the data set with Trypanosoma cruzi [2] came to 4.73; in the data set on Trypanosoma cruzi [3] it was 4.47; with Trypanosoma cruzi [6], 4.76; with Trypanosoma cruzi [8] it was 4.85. Besides, the IC50 was found to be 18.7 µM in the data set on Trypanosoma cruzi [2], 34.1 µM in the data set on Trypanosoma cruzi [3], 17.3 µM with Trypanosoma cruzi [6] and 14.2 µM in the data set with Trypanosoma cruzi [8].

For `COc1ccc(C(=O)N/N=C/c2ccc([N+](=O)[O-])o2)cc1OC`, the log1/IC50 with Trypanosoma cruzi [2] came out at 4.76; in the data set on Trypanosoma cruzi [3], 4.56; with Trypanosoma cruzi [6] it was 4.85; in the data set with Trypanosoma cruzi [8] it was 4.58. Besides, the IC50 is 17.2 µM with Trypanosoma cruzi [2], 27.3 µM in the data set with Trypanosoma cruzi [3], 14.2 µM in the data set with Trypanosoma cruzi [6] and 26.6 µM in the data set with Trypanosoma cruzi [8].

In the data set with Trypanosoma cruzi [8], `CCCc1ccc(C(=O)N/N=C/c2ccc([N+](=O)[O-])o2)cc1` displayed a log1/IC50 of 5.14 and an IC50 of 7.25 µM.

On to `CN(C)c1ccc(C(=O)N/N=C/c2ccc([N+](=O)[O-])o2)cc1`, for which, in the data set with Trypanosoma cruzi [8], the log1/IC50 is listed as 4.07 and the IC50 amounted to 85.5 µM.

`CCCCCCCCC(=O)N/N=C/c1ccc([N+](=O)[O-])o1`: in the data set with Trypanosoma cruzi [8], the log1/IC50 is reported as 5.09 and the IC50 amounted to 8.07 µM.

As for `N#Cc1ccc(C(=O)N/N=C/c2ccc([N+](=O)[O-])o2)cc1`, the selectivity ratio in data set [1] amounted to 12.1. The same compound came in with an Emax with Trypanosoma cruzi [4] of 95.5%. For the same compound, the CC50 in data set [5] came to 21.4 µM. The compound further had an IC50 in the data set on Trypanosoma cruzi [7] of 1.77 µM. In the data set on Trypanosoma cruzi [8], the log1/IC50 was found to be 4.69 and half-maximal inhibition (IC50) required 20.2 µM.

Take `CC(C)(C)OC(=O)N/N=C/c1ccc([N+](=O)[O-])o1`: in the data set on Trypanosoma cruzi [8], the log1/IC50 is listed as 5.13 and the IC50 worked out at 7.41 µM.

`O=C(N/N=C/c1ccc([N+](=O)[O-])o1)C1CCCCC1`: the selectivity ratio in data set [1] is 8.77. This compound also showed an Emax in the data set on Trypanosoma cruzi [4] of 119%. In addition, the CC50 in data set [5] was determined as 25.4 µM. Besides, the results for the IC50 with Trypanosoma cruzi [7] and in the data set on Trypanosoma cruzi [8] were 2.9 µM and 10.2 µM, respectively. Further, the log1/IC50 in the data set on Trypanosoma cruzi [8] was 4.99.

Take `N#CCC(=O)N/N=C/c1ccc([N+](=O)[O-])o1`: the log1/IC50 in the data set with Trypanosoma cruzi [2] was 4.56; with Trypanosoma cruzi [3], 4.39; with Trypanosoma cruzi [6] it was 4.09; in the data set with Trypanosoma cruzi [8] it was 4.22. Besides, the IC50 with Trypanosoma cruzi [2] came out at 27.4 µM; in the data set with Trypanosoma cruzi [3], 40.5 µM; with Trypanosoma cruzi [6] it was 80.2 µM; in the data set on Trypanosoma cruzi [8], 60.6 µM.

Consider `CCCOc1ccc(C(=O)N/N=C/c2ccc([N+](=O)[O-])o2)cc1`, for which, in the data set with Trypanosoma cruzi [8], the log1/IC50 is 5.28 and the IC50 worked out at 5.26 µM.

As to `CCCCCC(=O)N/N=C/c1ccc([N+](=O)[O-])o1`, the selectivity ratio in data set [1] stood at 7.39. This compound had an Emax in the data set on Trypanosoma cruzi [4] of 115%. Moreover, the CC50 in data set [5] came out at 19.3 µM. The same compound gave an IC50 in the data set with Trypanosoma cruzi [7] of 2.61 µM. In the data set with Trypanosoma cruzi [8], this compound registered a log1/IC50 of 5.12 and an IC50 of 7.58 µM.

As to `CC(C)(C)c1ccc(C(=O)N/N=C/c2ccc([N+](=O)[O-])o2)cc1`, the selectivity ratio in data set [1] was above 140. In the data set on Trypanosoma cruzi [4], the Emax was found to be 98.4%. Also, the CC50 in data set [5] was above 200 µM. Also, in the data set on Trypanosoma cruzi [7], inhibition was half-maximal at 1.43 µM (IC50). In the data set with Trypanosoma cruzi [8], this compound gave a log1/IC50 of 5.21 and an IC50 of 6.1 µM.

As for `O=C(N/N=C/c1ccc([N+](=O)[O-])o1)c1cccc(C(F)(F)F)c1`, the log1/IC50 in the data set with Trypanosoma cruzi [2] was 4.84; with Trypanosoma cruzi [3] it was 4.59; in the data set with Trypanosoma cruzi [6], 4.98; in the data set on Trypanosoma cruzi [8], 5. In addition, the IC50 in the data set with Trypanosoma cruzi [2] is 14.6 µM; in the data set with Trypanosoma cruzi [3], 25.5 µM; in the data set on Trypanosoma cruzi [6], 10.6 µM; in the data set with Trypanosoma cruzi [8], 9.98 µM.

In the data set with Trypanosoma cruzi [8], `Cc1cccc(C(=O)N/N=C/c2ccc([N+](=O)[O-])o2)c1` returned a log1/IC50 of 5.07 and an IC50 of 8.53 µM.

In the data set with Trypanosoma cruzi [8], `O=C(N/N=C/c1ccc([N+](=O)[O-])o1)c1ccccc1Oc1ccccc1` showed a log1/IC50 of 5.24 and an IC50 of 5.79 µM.

In the data set with Trypanosoma cruzi [8], `O=C(Cc1ccccc1)N/N=C/c1ccc([N+](=O)[O-])o1` displayed a log1/IC50 of 5 and an IC50 of 10.1 µM.

With `Cc1ccc(C(=O)N/N=C/c2ccc([N+](=O)[O-])o2)cc1`, in the data set on Trypanosoma cruzi [8], the log1/IC50 worked out at 4.92 and the IC50 stood at 11.9 µM.

`O=C(Cn1ccnc1[N+](=O)[O-])NCc1ccccc1` [BENZNIDAZOLE] showed an Emax in the data set on Trypanosoma cruzi [4] of 85.2%. For the same compound, in data set [5], the CC50 is above 200 µM. Also, the figures for the IC50 with Trypanosoma cruzi [7] and in the data set on Trypanosoma cruzi [8] were 64.3 µM and 47.9 µM, respectively.

With `CC(=O)N/N=C/c1ccc([N+](=O)[O-])o1` [NIHYDRAZONE], the selectivity ratio in data set [1] came to 8.49. In the data set on Trypanosoma cruzi [4], this compound had an Emax of 98.7%. Moreover, the CC50 in data set [5] came to 39.2 µM. In addition, it took 4.62 µM to reach half-maximal inhibition with Trypanosoma cruzi [7] (IC50). In the data set on Trypanosoma cruzi [8], this compound returned a log1/IC50 of 5.02 and an IC50 of 9.52 µM.

Consider `O=C(N/N=C/c1ccc([N+](=O)[O-])o1)c1ccccc1`, for which, in the data set on Trypanosoma cruzi [8], the log1/IC50 is 4.95 and the IC50 came to 11.3 µM.

In the data set with Trypanosoma cruzi [8], `O=C(N/N=C/c1ccc([N+](=O)[O-])o1)c1ccc(Cl)cc1` gave a log1/IC50 of 5.06 and an IC50 of 8.64 µM.

In turn, `CC(C)c1ccc(C(=O)N/N=C/c2ccc([N+](=O)[O-])o2)cc1` came in with a log1/IC50 in the data set on Trypanosoma cruzi [8] of 5.22.
